Results as given in ChEMBL document CHEMBL5344483, “Design and synthesis of novel chloropyridazine hybrids as promising anticancer agents acting by apoptosis induction and PARP-1 inhibition through a molecular hybridization strategy” (RSC Med Chem, 2024).
The source made the active and inactive calls. No cut-off for these calls is given here.

How the values were obtained:
[1] = target: Poly [ADP-ribose] polymerase 1 (Homo sapiens, UniProt P09874); experiment: Inhibition of PARP1 (unknown origin) by ELISA
[2] = Cytotoxicity against human HSF (VGS) cells assessed as growth inhibition at 100 microg/mL by SRB assay relative to control; type: toxicity, cell-based; conditions: at 100 µg/mL, read-out: GI
[3] = system: A549; experiment: Anticancer activity against human A549 cells assessed as growth inhibition at 100 microg/mL by SRB assay relative to control; type: functional; conditions: read-out: GI
Procedure, shortened: (§1)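 Cells seeded at 3×10^3 per well and allowed to attach for 24 h. Treated with 100 µg/mL compound for 48 h, triplicate wells, with a 1% v/v DMSO vehicle control. Fixed in 20% TCA, stained with 0.4% SRB, and OD read at 570 nm. Survival fraction is treated OD/control OD.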

[4] = system: HCT-116; experiment: Anticancer activity against human HCT-116 cells assessed as growth inhibition at 100 microg/mL by SRB assay relative to control; type: functional; conditions: read-out: GI; procedure, shortened: as §1
[5] = system: MCF7; experiment: Anticancer activity against human MCF7 cells assessed as growth inhibition at 100 microg/mL by SRB assay relative to control; type: functional; conditions: read-out: GI; procedure, shortened: as §1
[6] = system: FaDu; experiment: Anticancer activity against human FaDu cells assessed as growth inhibition at 100 microg/mL by SRB assay relative to control; type: functional; conditions: read-out: GI; procedure, shortened: as §1
[7] = system: MDA-MB-468; experiment: Anticancer activity against human MDA-MB-468 cells assessed as growth inhibition at 100 microg/mL by SRB assay relative to control; type: functional; conditions: read-out: GI; procedure, shortened: as §1
[8] = system: FaDu; experiment: Cytotoxicity against human FaDu cells by SRB assay; type: functional, cell-based
Procedure, shortened: (§2)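 Cells seeded at 3×10^3 per well and allowed to attach for 24 h. Exposed to […], 12.5, 25 and 50 µg/mL for 48 h, triplicate wells per concentration, with a 1% v/v DMSO vehicle. Fixed in 20% TCA, stained with 0.4% SRB, and OD read at 570 nm. IC50 from sigmoidal dose-response fit of survival fraction (treated/control OD).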

[9] = system: Huh-7; experiment: Anticancer activity against human Huh-7 cells assessed as growth inhibition at 100 microg/mL by SRB assay relative to control; type: functional; conditions: read-out: GI; procedure, shortened: as §1
[10] = system: MDA-MB-468; experiment: Cytotoxicity against human MDA-MB-468 cells by SRB assay; type: functional, cell-based; procedure, shortened: as §2
[11] = system: HNO 97 cell line; experiment: Anticancer activity against human HNO97 cells assessed as growth inhibition at 100 microg/mL by SRB assay relative to control; type: functional; conditions: read-out: GI; procedure, shortened: as §1
[12] = system: SK-BR-3; experiment: Anticancer activity against human SK-BR-3 cells assessed as growth inhibition at 100 microg/mL by SRB assay relative to control; type: functional; conditions: read-out: GI; procedure, shortened: as §1
[13] = system: A-375; experiment: Anticancer activity against human A-375 cells assessed as growth inhibition at 100 microg/mL by SRB assay relative to control; type: functional; conditions: read-out: GI; procedure, shortened: as §1
[14] = system: HeLa; experiment: Anticancer activity against human HeLa cells assessed as growth inhibition at 100 microg/mL by SRB assay relative to control; type: functional; conditions: read-out: GI; procedure, shortened: as §1
[15] = system: HNO 97 cell line; experiment: Cytotoxicity against human HNO97 cells by SRB assay; type: functional, cell-based; procedure, shortened: as §2
[16] = system: NCI-H460; experiment: Anticancer activity against human NCI-H460 cells assessed as growth inhibition at 100 microg/mL by SRB assay relative to control; type: functional; conditions: read-out: GI; procedure, shortened: as §1
[17] = system: MDA-MB-231; experiment: Antiproliferative activity against human MDA-MB-231 cells assessed as reduction in cell growth by coomassie Brilliant Blue staining based analysis; type: functional

Chain of Poly [ADP-ribose] polymerase 1 (P09874 whole entry): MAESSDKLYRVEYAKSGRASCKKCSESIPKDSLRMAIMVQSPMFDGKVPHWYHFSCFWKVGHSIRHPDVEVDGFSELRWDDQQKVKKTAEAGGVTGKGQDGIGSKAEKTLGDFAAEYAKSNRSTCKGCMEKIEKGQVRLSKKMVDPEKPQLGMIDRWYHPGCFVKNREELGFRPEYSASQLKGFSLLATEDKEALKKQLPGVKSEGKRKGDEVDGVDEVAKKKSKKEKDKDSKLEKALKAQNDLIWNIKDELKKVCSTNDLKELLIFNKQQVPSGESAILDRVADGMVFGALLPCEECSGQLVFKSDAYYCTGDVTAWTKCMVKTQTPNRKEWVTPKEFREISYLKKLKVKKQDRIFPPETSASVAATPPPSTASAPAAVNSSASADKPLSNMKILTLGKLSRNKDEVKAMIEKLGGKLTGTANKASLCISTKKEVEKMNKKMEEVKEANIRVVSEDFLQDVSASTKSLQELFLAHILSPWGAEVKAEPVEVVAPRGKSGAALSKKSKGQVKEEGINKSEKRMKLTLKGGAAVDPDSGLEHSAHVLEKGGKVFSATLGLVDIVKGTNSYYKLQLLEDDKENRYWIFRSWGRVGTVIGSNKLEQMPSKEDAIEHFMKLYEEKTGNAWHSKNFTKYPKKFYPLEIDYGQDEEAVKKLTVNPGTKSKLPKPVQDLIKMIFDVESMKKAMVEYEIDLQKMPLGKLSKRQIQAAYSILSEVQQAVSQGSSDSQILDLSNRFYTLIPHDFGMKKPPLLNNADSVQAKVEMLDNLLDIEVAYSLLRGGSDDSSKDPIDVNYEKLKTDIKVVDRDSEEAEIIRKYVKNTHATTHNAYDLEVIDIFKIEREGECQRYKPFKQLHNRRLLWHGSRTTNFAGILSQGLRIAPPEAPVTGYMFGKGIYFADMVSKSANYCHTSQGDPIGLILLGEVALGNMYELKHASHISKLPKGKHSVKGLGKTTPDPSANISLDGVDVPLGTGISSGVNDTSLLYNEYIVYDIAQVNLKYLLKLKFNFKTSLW

| IC50 [1] [µM] | Structure (SMILES) | inhibition at 100 microg/mL [2] [%] | inhibition of growth at 100 µg/mL [3] [%] | inhibition of growth at 100 µg/mL [4] [%] | inhibition of growth at 100 µg/mL [5] [%] | inhibition of growth at 100 µg/mL [6] [%] | inhibition of growth at 100 µg/mL [7] [%] | IC50 [8] [µM] | inhibition of growth at 100 µg/mL [9] [%] | IC50 [10] [µM] | inhibition of growth at 100 µg/mL [11] [%] | inhibition of growth at 100 µg/mL [12] [%] | inhibition of growth at 100 µg/mL [13] [%] | inhibition of growth at 100 µg/mL [14] [%] | IC50 [15] [µM] | inhibition of growth at 100 µg/mL [16] [%] | Activity [17] |
| --- | --- | --- | --- | --- | --- | --- | --- | --- | --- | --- | --- | --- | --- | --- | --- | --- | --- |
| 25 | CC1(COc2ccc(/C=C3/SC(O)=NC3=O)cc2)CCCCC1 | – | – | – | – | – | – | – | – | – | – | – | – | – | – | – | – |
| – | COc1cccc2c1C(=O)c1c(O)c3c(c(O)c1C2=O)C[C@@](O)(C(=O)CO)C[C@@H]3O[C@H]1C[C@H](N)[C@H](O)[C@H](C)O1 [DOXORUBICIN] | 52.9 | 66.7 | 82.9 | 75.6 | 84.5 | 94 | 14 | 69.6 | 6.8 | 84.5 | 71.1 | 84 | 73 | 7 | 75.5 | – |
| – | O=C1NC(=O)/C(=C\c2ccc(Oc3ccc(Cl)nn3)cc2)S1 | 56.9 | 57.8 | 55.8 | 49.9 | 65.2 | 73 | – | 52.9 | 108 | 40.3 | 63.8 | 34.2 | 15.3 | – | 23.8 | – |
| – | O=C(/C=C/c1ccc(Oc2ccc(Cl)nn2)cc1)c1ccc(OCc2ccc(F)c(Cl)c2)cc1 | 54 | 69.2 | 55 | 47.2 | 61.8 | 78.2 | – | 61.9 | 36.3 | 75.6 | 49.8 | 39 | 36.2 | 30.3 | 54.6 | – |
| – | COc1ccc(C(=O)/C=C/c2ccc(Oc3ccc(Cl)nn3)cc2)cc1 | 53.5 | 77 | 62.7 | 62.1 | 68.2 | 85.6 | – | 71.4 | 112 | 69.1 | 66.7 | 52.6 | 58.4 | 54.5 | 63.1 | – |
| 1.92 | COc1cc(O)ccc1C(=O)/C=C/c1ccc(O)cc1 | – | – | – | – | – | – | – | – | – | – | – | – | – | – | – | – |
| – | O=C(/C=C/c1ccc(Oc2ccc(Cl)nn2)cc1)c1ccccc1 | 52.2 | 66.4 | 39 | 63 | 80.9 | 90.5 | 17.8 | 74.8 | 26.4 | 85.3 | 70.5 | 29.3 | 51 | 16.9 | 55.9 | Active |
| – | O=C(/C=C/c1ccc(Oc2ccc(Cl)nn2)cc1)c1ccc(OCc2ccc(OC(F)(F)F)cc2)cc1 | 49.4 | 57.8 | 39.6 | 53.6 | 84.9 | 80.3 | 83.5 | 66.3 | 68.3 | 81 | 67.4 | 53 | 40.5 | 20.3 | 49.7 | – |
| – | O=C(/C=C/c1ccc(Oc2ccc(Cl)nn2)cc1)c1ccc([N+](=O)[O-])cc1 | 65.6 | 75.1 | 55.1 | 72.9 | 82.7 | 91.9 | 60.2 | 72.1 | 36.7 | 88.6 | 74.8 | 62.2 | 63.9 | 28.8 | 64.2 | – |
| 0.002 | COC1CCN(C(=O)c2cc(Cc3n[nH]c(=O)c4ccccc34)ccc2F)CC1 [AZD2461] | – | – | – | – | – | – | – | – | – | – | – | – | – | – | – | – |
| 3 | O=c1[nH]nc2c3c(cccc13)Oc1ccc(CN3CCC(O)CC3)cc1-2 [E-7016] | – | – | – | – | – | – | – | – | – | – | – | – | – | – | – | – |
| – | O=C(/C=C/c1ccc(Oc2ccc(Cl)nn2)cc1)c1ccc(O)cc1 | 61 | 73.8 | 76.4 | 68.5 | 85 | 79.2 | 122 | 72 | 116 | 79.3 | 68.2 | 59.2 | 73.2 | 31.2 | 68.3 | – |
| – | COc1ccc(COc2ccc(C(=O)/C=C/c3ccc(Oc4ccc(Cl)nn4)cc3)cc2)cc1 | 53.5 | 72 | 44 | 60.6 | 75.5 | 88.4 | 95.2 | 69.3 | 93 | 82.4 | 60.8 | 59.3 | 40.4 | 40.2 | 44.8 | – |
| – | Cc1ccc(C(=O)/C=C/c2ccc(Oc3ccc(Cl)nn3)cc2)cc1 | 67.8 | 74.1 | 78.5 | 72.4 | 80.2 | 88 | 120 | 75.4 | 74.1 | 84.8 | 70.6 | 69.1 | 72.4 | 15.7 | 72.4 | Active |
| – | O=C(/C=C/c1ccc(Oc2ccc(Cl)nn2)cc1)c1ccc(OCc2ccccc2)cc1 | 67.8 | 77.1 | 61.4 | 71.7 | 85.4 | 89.8 | 79 | 73.9 | 54.2 | 85.5 | 73.2 | 67.2 | 68.2 | 74.5 | 46.9 | – |
